Screens from PubChem.
NPY-Y2 PAM-ag: NPY-Y2 potentiators or agonists, primary screen, cell-based. activation, % at 3.6 µM. Neuropeptide Y receptor type 2 (Homo sapiens), P49146. 220,000 compounds, 0.45% hits. cells expressing NPY-Y2, potentiator/agonist read-out; in the data active = activation above about 27%;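 note: cells stimulated with NPY near EC25 plus isoproterenol at EC100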
Rad51 HR inh: human RAD51 strand exchange inhibitors, primary screen, biochemical, fluorescence; DNA repair protein RAD51 homolog 1 (Homo sapiens), Q06609; hRad51 DNA strand exchange, fluorescence dequenching; inhibition, % at 10 µM; 200,000 compounds, 0.085% hits; AID 1385, 2008;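 active = inhibition above 40% at the single screening dose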
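Assay system: Human Rad51 nucleoprotein filaments preassembled on unlabelled ssDNA | Reagent: Donor/quencher-labelled 47-bp dsDNA substrate | Doses: One concentration, 10 µM final | Times: 37 °C 15-min filament assembly, 30-min compound preincubation, 15-min exchange | Technique: Fluorescein emission 520 nm, excitation 485 nm | Benchmarks: Plate control and blank wells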
Measles CPE: compounds protecting cells from measles virus cytopathic effect, primary screen, measles RdRp inhibitor project, single point, MLSMR library, absorbance; protection (pct of control), % at 4 µM; Measles virus-infected cells, CPE protection; 140,000 compounds, 1.5% hits; in the data active = protection mostly above about 24%, no sharp cut-off; inactive = mostly below about 26%
NPY-Y1 antag: NPY-Y1 receptor antagonists, primary screen, cell-based. AID 1040, 2008. inhibition, % at 3.6 µM. Neuropeptide Y receptor type 1 (Homo sapiens), P25929. HEK293-CNG Y1 cells, membrane potential fluorescence; NPY at EC95, then isoproterenol. 200,000 compounds, 1% hits;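 active = inhibition above the campaign mean inhibition of all tested compounds plus 3 SD, cut at about 20% in these data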
Target sequence (P25929 whole entry, looked up): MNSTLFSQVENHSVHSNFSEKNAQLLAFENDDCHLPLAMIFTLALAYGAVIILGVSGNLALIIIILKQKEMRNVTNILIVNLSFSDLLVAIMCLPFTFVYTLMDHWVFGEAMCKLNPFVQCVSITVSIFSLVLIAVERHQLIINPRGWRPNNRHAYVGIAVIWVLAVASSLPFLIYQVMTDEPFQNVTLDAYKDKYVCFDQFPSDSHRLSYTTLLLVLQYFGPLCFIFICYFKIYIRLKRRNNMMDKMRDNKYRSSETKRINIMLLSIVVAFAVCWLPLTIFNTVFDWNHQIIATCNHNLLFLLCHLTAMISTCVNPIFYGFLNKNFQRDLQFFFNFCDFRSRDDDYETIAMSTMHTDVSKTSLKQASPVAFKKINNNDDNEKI
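Test system – HEK293 Y1/CNG channel cell line · Also added – NPY agonist 25 nM, then isoproterenol 1 µM plus Ro 20-1724 25 µM · Compound dosing – one concentration, 3.6 µM, in 0.4% DMSO · Schedule – compound incubation 1 h at room temperature, readout 45 min post-stimulation · Technique – fluorescence, membrane potential probe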
NPY-Y2 antag: NPY-Y2 receptor antagonists, primary screen, cell-based | Neuropeptide Y receptor type 2 (Homo sapiens), P49146 | NPY-Y2 expressing cells, antagonist mode | inhibition, % at 2.7 µM | 140,000 compounds, 0.99% hits
NPY1 pot ag: NPY-Y1 receptor potentiators or agonists, primary screen, cell-based; activation, % at 3.6 µM; NPY-Y1 expressing cells, potentiator/agonist activation; Neuropeptide Y receptor type 1 (Homo sapiens), P25929; 220,000 compounds, 0.37% hits; AID 1304, 2008; in the data active = activation above about 33%, passing the limit was not always enough;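 note: cells stimulated with NPY at EC10 then isoproterenol at EC100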
NPY-Y1 ant conf: NPY-Y1 receptor antagonists, retest of hits, confirmation, HEK293-CNG cells, membrane potential fluorescence, triplicate; shares compounds with NPY-Y1 antag; cAMP; NPY challenge against isoproterenol-raised cAMP; inhibition, % at 3.6 µM; 1,200 compounds, 21% hits; in the data active = inhibition above about 20%
NPY-Y2 antag ct: NPY-Y2 receptor antagonists, selectivity check, confirmation, counter-screen for NPY-Y1 antagonist project, HEK293-CNG cells, membrane potential fluorescence, triplicate; shares compounds with NPY-Y1 antag; antagonism; cells given NPY, then isoproterenol; inhibition, % at 3.6 µM; 1,200 compounds, 28% hits; AID 1255, 2008
A number is an active result; 0 = inactive; - = not tested or not shown. Compounds with a hit are over-represented: about 2.8% of the library has one in this group of screens. Cut-off read from the data, not from the text of the source, unless noted: active = inhibition above about 17%; inactive = the rest.

SMILES	NPY-Y2 PAM-ag	Rad51 HR inh	Measles CPE	NPY-Y1 antag	NPY-Y2 antag	NPY1 pot ag	NPY-Y1 ant conf	NPY-Y2 antag ct
CCC(=O)Nc1ccc(C(=O)N/N=C/c2cc(Br)c(OC)cc2OC)cc1	0	0	0	0	0	0	-	-
COc1ccc(C(=O)c2coc3ccc(O)c(CN4CCCC4)c23)cc1	0	0	0	21	0	0	0	21
O=C(CN1C(=O)C2CC=CCC2C1=O)Nc1nnc(SCc2ccc(Cl)cc2)s1 (centres undefined)	0	0	0	24	0	0	0	0
O=C(c1cnccn1)N(Cc1ccco1)C1(C(=O)NC2CCCCC2)CCCCC1	0	0	0	31	0	0	27	0
CCOc1cc(C2C3=C(CC(C)(C)CC3=O)Nc3n[nH]c(C)c32)ccc1O (centres undefined)	0	0	-	42	-	0	26	40
COc1ccc(C(=O)CSc2ccc(-c3ccc(C)cc3)nn2)cc1	0	0	0	25	0	0	0	0
Cc1ccc(C(=O)NCC(=O)OCC(=O)NC2CCS(=O)(=O)C2)cc1C (centres undefined)	0	0	0	0	0	0	-	-
NC(=O)c1cc2c3ccccc3ccn2c1-c1ccccc1	0	0	-	-	-	0	-	-
CCCOc1ccc2cc(-c3ccccn3)c(=O)oc2c1	0	0	0	0	0	0	-	-
O=C(NCCNc1nccc(C(F)(F)F)n1)c1cccs1	0	0	-	-	-	0	-	-
CCNc1nc(NCC)nc(SCCOC(=O)Nc2ccc(Cl)cc2Cl)n1	0	-	0	24	0	0	0	0
O=C(NCCN1CCOCC1)c1ccccc1-c1ccccc1	0	0	0	0	0	0	-	-
Cn1c(=O)c(=O)n(C)c2cc(S(=O)(=O)NCCOc3ccccc3)ccc21	0	0	-	0	-	0	-	-
CCOC(=O)c1cnn(-c2nc(-c3ccccc3)cs2)c1C(F)(F)F	0	0	0	20	0	0	0	0
CCOC(=O)c1cnc2ccc(OC)cc2c1Nc1ccc2c(c1)OCCO2	0	0	0	39	0	0	0	0
CCCCNc1nc2ccccc2n1CC(=O)Nc1c(C)cccc1CC	0	0	0	31	0	0	0	0
Cc1ccc2cc(CN(CCN(C)C)C(=S)Nc3ccccc3)c(=O)[nH]c2c1C	0	0	-	0	-	0	-	-
c1ccc(-c2ccccc2OCCCCN2CCCCCC2)cc1	0	0	-	24	-	0	0	0
Cc1ccc(C)c(Cn2nnc3c(=O)[nH]c(C(=O)NCC4CCCO4)nc32)c1 (centres undefined)	0	0	0	0	0	0	-	-
CCN(CC)S(=O)(=O)c1cccc(NC(=O)COc2ccc(C#N)cc2OC)c1	0	0	0	0	0	0	-	-
NS(=O)(=O)c1ccc(NC(=O)COC(=O)CNC(=O)C23CC4CC(CC(C4)C2)C3)cc1	0	0	-	0	-	0	-	-
O=C(Nc1ccccc1)C1CCN(C(=O)c2ccccc2)CC1	0	0	0	0	0	0	-	-
Cc1cc(C)nc(SCc2ccc(C(=O)N/N=C/c3ccccc3C(=O)O)cc2)n1	0	-	-	30	-	0	0	0
Cc1ccc(S(=O)(=O)NCc2ccc(C(=O)NCCCN3CCC(Cc4ccccc4)CC3)cc2)cc1	0	0	-	0	-	0	-	-
CCN(CC)c1ccc2c(c1)OC(N)=C(C#N)C2c1cccnc1 (centres undefined)	0	0	0	27	0	0	0	0
SMILES	NPY-Y2 PAM-ag	Rad51 HR inh	Measles CPE	NPY-Y1 antag	NPY-Y2 antag	NPY1 pot ag	NPY-Y1 ant conf	NPY-Y2 antag ct
Cc1nn(-c2ccccc2)c(N)c1N=Nc1cccnc1	0	0	-	0	-	0	-	-
COC(=O)c1ccc(C)c(NC(=O)C2COc3ccccc3O2)c1 (centres undefined)	0	0	0	0	0	0	-	-
CCOC(=O)c1c(NC(=O)C2COc3ccccc3O2)sc2c1CCN(Cc1ccccc1)C2 (centres undefined)	0	0	0	22	0	0	23	20
Cc1cc(Nc2ccc([N+](=O)[O-])cc2)nc2ccccc12	0	0	-	24	-	0	0	0
CCc1ccc(NC(=O)CSc2nc3ccccc3c(=O)n2CCCN2CCC(C)CC2)cc1	0	0	-	38	-	0	47	51
O=C(CSc1nnc(NC(=O)c2ccccc2F)s1)Nc1ccccc1F	0	0	-	0	-	0	-	-
COc1ccc(-c2nnc3sc(C4CCCCC4)nn23)cc1OC	0	0	0	33	0	0	24	38
COc1ccc(NC(C)=O)cc1NC(=O)c1ccc(Cl)cc1	0	0	-	0	-	0	-	-
COc1ccc(/C=N/NC(=O)c2ccncc2)cc1CSc1nc2ccccc2s1	0	0	0	0	0	0	-	-
CC1=C(C(=O)OCc2ccc3c(c2)OCO3)C(c2ccc(Cl)cc2)NC(=O)N1 (centres undefined)	0	0	0	0	0	0	-	-
CC(=O)n1cc([C@@H]2C=C(C(=O)Nc3ccccc3)O[C@H](OCc3ccc(CO)cc3)C2)c2ccccc21	0	0	-	34	-	0	0	0
COc1cccc(-c2noc(C3CCCN(S(=O)(=O)c4cccc(Cl)c4C)C3)n2)c1 (centres undefined)	0	0	0	30	0	0	0	0
CC(C)(C)c1ccc(C(=O)Cn2nc(C(=O)O)c3ccccc3c2=O)cc1	0	0	-	-	-	0	-	-
CC(C)(C)n1nc2c(c1NC(=O)COc1ccccc1F)CS(=O)(=O)C2	0	-	-	0	-	0	-	-
CN(c1cccc(NC(=O)c2ccc(C(C)(C)C)cc2)c1)S(C)(=O)=O	0	0	-	0	-	0	-	-
CN(C)CCSc1nc(-c2ccccc2)nc2c1CCC2	0	0	0	24	0	0	0	20
CCN(CC)CCn1c(=N)n(CC(O)COc2cccc(C)c2)c2ccccc21 (centres undefined)	0	0	-	55	-	0	44	41
COc1ccc(O)c(C(=O)c2cnc3c(c2)CN(C)C(=O)N3)c1	0	0	-	0	-	0	-	-
CCOC(=O)C(=CNc1cc(C)nn1-c1ccc(Cl)cc1)C(=O)OCC	0	0	0	24	0	0	21	0
COc1cccc(-n2c(SCC(N)=O)nnc2-c2ccncc2)c1	0	0	0	0	0	0	-	-
CCOC(=O)c1c(NC(=O)C2CCCN(S(=O)(=O)c3ccc(C)cc3)C2)sc2c1CCCC2 (centres undefined)	0	0	0	0	0	0	-	-
CN1CCCN(S(=O)(=O)c2cccc(Cl)c2Cl)CC1	0	0	-	0	-	0	-	-
COc1ccc(C2=Nc3ccc(C)cc3C(c3ccccc3)N2CC(=O)NN)cc1 (centres undefined)	0	0	-	0	-	0	-	-
N#Cc1cc([N+](=O)[O-])c(-n2nnc3ccccc32)c([N+](=O)[O-])c1	0	0	0	0	0	0	-	-
